Assay [1] can be described thus: Growth inhibition of human PL45 cells at 5 uM after 24 hrs by [3H]thymidine uptake assay. Type of assay: functional. The settings on record: read-out: GI.
For assay [2], the system named is HCT-116. Put plainly: Growth inhibition of human HCT116 cells at 5 uM after 24 hrs by [3H]thymidine uptake assay. Type of assay: functional. As to conditions: read-out: GI.
Assay [3] can be described thus: Inhibition of HSP90.
A short description of assay [4]: Potency index, ratio of novobiocin IC50 to compound IC50 for HSP90 HSP90.
Assay [5] is described as follows: Cytotoxicity against human K2 O/E cells over expressing tetracycline inducible IP6K2 protein assessed as cell survival. The assay is classed as functional. The essentials: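 Stable tetracycline-inducible Myc-IP6K2 HEK293 line. IP6K2 overexpression induced with 1 μg/mL tetracycline for 24 h; wild-type control cells got vehicle alone. Cells then exposed to 25 nM drug or DMSO (no drug) for 48 h. Viability read by CCK-8 assay and expressed relative to control set at 100%.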

A short description of assay [6]: Growth inhibition of Pancreatic cancer cells. Type of assay: functional, cell-based. The settings on record: Cancer cell lines.

Residues, ends and D or L forms follow the SMILES beside them.

Take `CC(C)C[C@@H]1NC(=O)[C@H](Cc2ccccc2)NC(=O)[C@@H](CC(C)C)NC(=O)[C@H](C(C)C)NC(=O)[C@@H](CC(C)C)NC(=O)[C@H](CC(C)C)NC(=O)[C@H](Cc2ccccc2)NC(=O)[C@@H](CC(C)C)NC(=O)[C@H](C(C)C)NC(=O)[C@@H](CC(C)C)NC1=O`: the results for the inhibition of growth at 5 µM in assay [1] and in assay [2] were 9% and 0%, respectively.
For the compound `CC(C)C[C@@H]1NC(=O)[C@H](Cc2ccccc2)NC(=O)[C@@H](CC(C)C)NC(=O)[C@@H](C(C)C)NC(=O)[C@H](CC(C)C)NC(=O)[C@H](CC(C)C)NC(=O)[C@H](Cc2ccccc2)NC(=O)[C@@H](CC(C)C)NC(=O)[C@@H](C(C)C)NC(=O)[C@H](CC(C)C)NC1=O`, the concentration for a half-maximal effect (EC50) (as a rule, the concentration needed to bring the measured effect to its halfway point) in assay [3] was 2 nM. For the same compound, the inhibition of growth at 5 µM in assay [1] and in assay [2] was 99% in each case. Further, in assay [4], the Ratio IC50 came to 50000. Besides, in assay [5], the Survival amounted to 3%. Also, the half-maximal inhibitory concentration (IC50) (usually the concentration needed to halve the response being measured) in assay [6] turned out to be 1 nM.
Consider `CC(C)C[C@@H]1NC(=O)[C@H](Cc2ccccc2)NC(=O)[C@@H](CC(C)C)NC(=O)[C@@H](C(C)C)NC(=O)[C@H](CC(C)C)NC(=O)[C@@H](CC(C)C)NC(=O)[C@H](Cc2ccccc2)NC(=O)[C@@H](CC(C)C)NC(=O)[C@@H](C(C)C)NC(=O)[C@@H](CC(C)C)NC1=O`, for which the values for the inhibition of growth at 5 µM in assay [1] and in assay [2] were 4% and 0%, respectively.
The corresponding values for `CC(C)C[C@@H]1NC(=O)[C@H](CC(C)C)NC(=O)[C@@H](Cc2ccccc2)NC(=O)[C@@H](CC(C)C)NC(=O)[C@H](C(C)C)NC(=O)[C@H](CC(C)C)NC(=O)[C@H](CC(C)C)NC(=O)[C@@H](Cc2ccccc2)NC(=O)[C@@H](CC(C)C)NC(=O)[C@H](C(C)C)NC1=O` are 36% and 0%.
`CO[C@@H]1[C@@H](OC(N)=O)[C@@H](O)[C@H](Oc2ccc3c(O)c(NC(=O)c4ccc(O)c(CC=C(C)C)c4)c(=O)oc3c2C)OC1(C)C` [NOVOBIOCIN] displayed an EC50 in assay [3] of 100000 nM.
On to `CC(C)C[C@@H]1NC(=O)[C@H](CC(C)C)NC(=O)[C@@H](Cc2ccccc2)NC(=O)[C@H](CC(C)C)NC(=O)[C@H](C(C)C)NC(=O)[C@H](CC(C)C)NC(=O)[C@H](CC(C)C)NC(=O)[C@@H](Cc2ccccc2)NC(=O)[C@H](CC(C)C)NC(=O)[C@H](C(C)C)NC1=O`, for which the inhibition of growth at 5 µM in assay [1] worked out at 11%; in assay [2], 0%.
The corresponding values for `CC(C)C[C@@H]1NC(=O)[C@H](C(C)C)NC(=O)[C@@H](CC(C)C)NC(=O)[C@@H](CC(C)C)NC(=O)[C@H](Cc2ccccc2)NC(=O)[C@H](CC(C)C)NC(=O)[C@H](C(C)C)NC(=O)[C@@H](CC(C)C)NC(=O)[C@@H](CC(C)C)NC(=O)[C@H](Cc2ccccc2)NC1=O` are 48% and 0%.
The corresponding values for `CC(C)C[C@@H]1NC(=O)[C@H](Cc2ccccc2)NC(=O)[C@@H](Cc2ccccc2)N(C)C(=O)[C@@H](C(C)C)NC(=O)[C@H](CC(C)C)NC(=O)[C@H](CC(C)C)NC(=O)[C@H](Cc2ccccc2)NC(=O)[C@@H](Cc2ccccc2)N(C)C(=O)[C@@H](C(C)C)NC(=O)[C@H](CC(C)C)NC1=O` are 10% and 0%.
Consider `CC(C)C[C@@H]1NC(=O)[C@@H](Cc2ccccc2)NC(=O)[C@@H](CC(C)C)NC(=O)[C@@H](C(C)C)NC(=O)[C@@H](CC(C)C)NC(=O)[C@H](CC(C)C)NC(=O)[C@@H](Cc2ccccc2)NC(=O)[C@@H](CC(C)C)NC(=O)[C@@H](C(C)C)NC(=O)[C@@H](CC(C)C)NC1=O`, for which the inhibition of growth at 5 µM in assay [1] worked out at 79%; in assay [2] it was 40%.
The matching figures for `CC(C)C[C@@H]1NC(=O)[C@H](Cc2ccccc2)NC(=O)[C@H](CC(C)C)NC(=O)[C@@H](C(C)C)NC(=O)[C@@H](CC(C)C)NC(=O)[C@H](CC(C)C)NC(=O)[C@H](Cc2ccccc2)NC(=O)[C@H](CC(C)C)NC(=O)[C@@H](C(C)C)NC(=O)[C@@H](CC(C)C)NC1=O`: 25% and 0%.
The matching figures for `CC(C)C[C@@H]1NC(=O)[C@H](Cc2ccccc2)NC(=O)[C@H](CC(C)C)NC(=O)[C@@H](C(C)C)NC(=O)[C@H](CC(C)C)NC(=O)[C@H](CC(C)C)NC(=O)[C@H](Cc2ccccc2)NC(=O)[C@H](CC(C)C)NC(=O)[C@@H](C(C)C)NC(=O)[C@H](CC(C)C)NC1=O`: 30% and 0%.
The matching figures for `CC(C)C[C@@H]1NC(=O)[C@H](CC(C)C)NC(=O)[C@@H](Cc2ccccc2)NC(=O)[C@@H](CC(C)C)NC(=O)[C@@H](C(C)C)NC(=O)[C@@H](CC(C)C)NC(=O)[C@H](CC(C)C)NC(=O)[C@@H](Cc2ccccc2)NC(=O)[C@@H](CC(C)C)NC(=O)[C@@H](C(C)C)NC1=O`: 8% and 0%.
Consider `CC(C)C[C@@H]1NC(=O)[C@H](Cc2ccccc2)NC(=O)[C@@H](CC(C)C)NC(=O)[C@@H](C(C)C)NC(=O)[C@H](CC(C)C)NC(=O)[C@H](CC(C)C)NC(=O)[C@@H](Cc2ccccc2)NC(=O)[C@@H](CC(C)C)NC(=O)[C@@H](C(C)C)NC(=O)[C@H](CC(C)C)NC1=O`, for which the values for the inhibition of growth at 5 µM in assay [1] and in assay [2] were 7% and 0%, respectively.
The corresponding values for `CC(C)C[C@@H]1NC(=O)[C@H](Cc2ccccc2)NC(=O)[C@H](CC(C)C)NC(=O)[C@H](C(C)C)NC(=O)[C@@H](CC(C)C)NC(=O)[C@H](CC(C)C)NC(=O)[C@H](Cc2ccccc2)NC(=O)[C@H](CC(C)C)NC(=O)[C@H](C(C)C)NC(=O)[C@@H](CC(C)C)NC1=O` are 12% and 0%.
The matching figures for `CC(C)C[C@@H]1NC(=O)[C@H](Cc2ccccc2)NC(=O)[C@@H](CC(C)C)NC(=O)[C@@H](C(C)C)NC(=O)[C@@H](CC(C)C)NC(=O)[C@H](CC(C)C)NC(=O)[C@@H](Cc2ccccc2)NC(=O)[C@@H](CC(C)C)NC(=O)[C@@H](C(C)C)NC(=O)[C@H](CC(C)C)NC1=O`: 15% and 0%.
The corresponding values for `CC(C)C[C@@H]1NC(=O)[C@H](Cc2ccccc2)NC(=O)[C@H](CC(C)C)NC(=O)[C@H](C(C)C)NC(=O)[C@H](CC(C)C)NC1=O` (cyclo(FLLVL)) are 25% and 33%.
Turning to `CC(C)C[C@@H]1NC(=O)[C@H](C(C)C)NC(=O)[C@@H](CC(C)C)NC(=O)[C@@H](Cc2ccccc2)NC(=O)[C@H](Cc2ccccc2)NC(=O)[C@H](CC(C)C)NC(=O)[C@H](C(C)C)NC(=O)[C@@H](CC(C)C)NC(=O)[C@@H](Cc2ccccc2)NC(=O)[C@H](Cc2ccccc2)NC1=O`, the inhibition of growth at 5 µM in assay [1] stood at 10%; in assay [2] it was 0%.
On to `CC(C)C[C@@H]1NC(=O)[C@H](Cc2ccccc2)NC(=O)[C@@H](CC(C)C)NC(=O)[C@@H](C(C)C)NC(=O)[C@H](CC(C)C)NC(=O)[C@@H](CC(C)C)NC(=O)[C@@H](Cc2ccccc2)NC(=O)[C@@H](CC(C)C)NC(=O)[C@@H](C(C)C)NC(=O)[C@@H](CC(C)C)NC1=O`, for which the inhibition of growth at 5 µM in assay [1] stood at 17%; in assay [2], 0%.
Regarding `CC(C)C[C@@H]1NC(=O)[C@H](Cc2ccccc2)NC(=O)[C@@H](CC(C)C)NC(=O)[C@@H](C(C)C)NC(=O)[C@@H](CC(C)C)NC(=O)[C@H](CC(C)C)NC(=O)[C@@H](Cc2ccccc2)NC(=O)[C@@H](CC(C)C)NC(=O)[C@@H](C(C)C)NC(=O)[C@@H](CC(C)C)NC1=O`, the inhibition of growth at 5 µM in assay [1] stood at 12%; in assay [2] it was 0%.
The corresponding values for `CC(C)C[C@@H]1NC(=O)[C@H](Cc2ccccc2)NC(=O)[C@@H](CC(C)C)NC(=O)[C@@H](C(C)C)NC(=O)[C@@H](CC(C)C)NC(=O)[C@H](CC(C)C)NC(=O)[C@H](Cc2ccccc2)NC(=O)[C@@H](CC(C)C)NC(=O)[C@@H](C(C)C)NC(=O)[C@@H](CC(C)C)NC1=O` are 21% and 17%.
`CC(C)C[C@@H]1NC(=O)[C@H](Cc2ccccc2)NC(=O)[C@@H](Cc2ccccc2)NC(=O)[C@@H](C(C)C)NC(=O)[C@H](CC(C)C)NC(=O)[C@H](CC(C)C)NC(=O)[C@H](Cc2ccccc2)NC(=O)[C@@H](Cc2ccccc2)NC(=O)[C@@H](C(C)C)NC(=O)[C@H](CC(C)C)NC1=O`: the inhibition of growth at 5 µM in assay [1] is 13%; in assay [2] it was 16%.
As for `CC(C)C[C@@H]1NC(=O)[C@H](CC(C)C)NC(=O)[C@@H](Cc2ccccc2)NC(=O)[C@@H](CC(C)C)NC(=O)[C@@H](C(C)C)NC(=O)[C@H](CC(C)C)NC(=O)[C@H](CC(C)C)NC(=O)[C@@H](Cc2ccccc2)NC(=O)[C@@H](CC(C)C)NC(=O)[C@@H](C(C)C)NC1=O`, the inhibition of growth at 5 µM in assay [1] turned out to be 10%; in assay [2], 0%.
The corresponding values for `CC(C)C[C@@H]1NC(=O)[C@H](C(C)C)NC(=O)[C@H](CC(C)C)NC(=O)[C@@H](CC(C)C)NC(=O)[C@@H](Cc2ccccc2)NC(=O)[C@H](CC(C)C)NC(=O)[C@H](C(C)C)NC(=O)[C@H](CC(C)C)NC(=O)[C@@H](CC(C)C)NC(=O)[C@@H](Cc2ccccc2)NC1=O` are 12% and 0%.
